Screens from PubChem.
Shown are actives, neighbours in structure and some others; about 1.6% of the full set was active somewhere.
JMJD2C inh – blocks human GASC-1 demethylase activity; inhibition, % at 2.35 µM; 330,000 compounds, 0.069% hits; GST-JMJD2C(1-420) H3K9me3 demethylation, DELFIA europium; AID 2099; Q9H3R0;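 active = more than half of a compound's replicate wells show inhibition beyond 50%, single wells judged on their own value; inconclusive = some, but no more than half, of replicates pass 50% inhibition; inactive = no replicate passes 50% inhibition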;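 note: signal counts dimethyl H3K9 product captured on neutravidin plate; 0% = median of DMSO wells and 100% = 0.3 times that DMSO median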
HDAC3 inhib – blocks human histone deacetylase 3 | 320,000 compounds, 0.15% hits | AID 2718 | O15379 | recombinant HDAC3, fluorogenic peptide/trypsin coupled, fluorescence | inhibition, % at 8.3 µM; in the data active = inhibition above about 26%, passing the limit was not always enough; inconclusive = no clear call, values can overlap the other calls
LANA-H2A inh – blocks KSHV LANA binding to histone H2A/H2B; Q9QR71; cell-free LANA-H2A/H2B peptide, fluorescence polarization; inhibition, % (concentration not given with the values); 320,000 compounds, 0.6% hits; AID 2629; in the data active = inhibition mostly above about 10%, no sharp cut-off; inactive = mostly below about 6.7%
Arr AP2 block – inhibitors of human beta-arrestin and AP2 interaction | inhibition, % at 10 µM | AID 504490 | 340,000 compounds, 0.31% hits | FITC-arrestin peptide / GST-AP2 beads, flow cytometry; AP2 beta2 appendage carries R879A mutation;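 active = inhibition above a set limit, near 3 SD of compounds lacking own fluorescence, cut at about 54% in these data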;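 note: plate controls were DMSO wells for no effect and 5 µM unlabelled arrestin peptide for full effect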
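System: GST-AP2 R879A glutathione beads; medium: PBS, Tween 20 0.05%, BSA 0.1%; reagent: fluorescein-tagged arrestin peptide at 50 nM final; schedule: pre-incubation 12 min, peptide binding 1 h, room temperature; detection: flow cytometry, FL1 (488/535 nm); read-out: inhibition as reduced fluorescein signal on beads, percent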
Pemphigus Ab inh – blocks pemphigus antibody binding to human desmoglein-3; DSG3-coupled beads, scFv-anti-DSG3-GFP binding, flow cytometry; active compounds read low; binding (percent of control), % at 10 µM; 310,000 compounds, 0.48% hits;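 active = binding more than 3 SD below its plate's average and above zero; inconclusive = below that plate limit but binding exactly zero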;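 note: hits lower antibody fragment binding to DSG3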
Target sequence (P32926 whole entry, looked up, the tested form may be a part): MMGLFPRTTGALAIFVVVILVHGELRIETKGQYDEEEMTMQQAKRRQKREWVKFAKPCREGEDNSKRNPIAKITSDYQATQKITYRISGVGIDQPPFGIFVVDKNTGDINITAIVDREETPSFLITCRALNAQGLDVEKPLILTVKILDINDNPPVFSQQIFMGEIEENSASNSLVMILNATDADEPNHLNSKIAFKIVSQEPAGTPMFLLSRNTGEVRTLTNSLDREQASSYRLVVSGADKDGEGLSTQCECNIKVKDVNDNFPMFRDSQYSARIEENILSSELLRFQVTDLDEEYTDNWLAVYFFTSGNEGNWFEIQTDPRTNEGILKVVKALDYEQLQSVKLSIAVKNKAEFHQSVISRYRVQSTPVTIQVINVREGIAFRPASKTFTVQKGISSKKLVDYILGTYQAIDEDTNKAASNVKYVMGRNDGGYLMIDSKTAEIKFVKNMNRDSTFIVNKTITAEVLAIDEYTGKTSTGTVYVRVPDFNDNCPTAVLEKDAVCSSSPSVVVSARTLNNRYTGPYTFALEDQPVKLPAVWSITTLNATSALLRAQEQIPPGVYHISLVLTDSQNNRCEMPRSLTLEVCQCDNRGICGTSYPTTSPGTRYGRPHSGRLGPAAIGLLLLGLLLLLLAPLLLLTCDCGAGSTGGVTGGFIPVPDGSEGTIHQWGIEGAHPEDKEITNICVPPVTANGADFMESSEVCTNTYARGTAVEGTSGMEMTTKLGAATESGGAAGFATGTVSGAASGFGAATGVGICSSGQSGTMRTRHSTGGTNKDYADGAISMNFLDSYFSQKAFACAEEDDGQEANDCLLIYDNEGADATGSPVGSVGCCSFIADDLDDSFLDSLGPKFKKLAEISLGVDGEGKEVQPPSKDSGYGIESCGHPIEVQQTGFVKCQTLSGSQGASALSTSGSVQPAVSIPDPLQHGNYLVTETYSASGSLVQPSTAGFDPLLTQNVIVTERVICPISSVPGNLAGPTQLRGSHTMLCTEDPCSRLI
T cell HTS – T cell immune modulation candidate | 330,000 compounds, 0.068% hits | response (vesicle binding), % at 7 µM | 2C CD8+ T cell-vesicle binding, flow cytometry; active compounds read low;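 active = response, share of CD8 T cells binding vesicles, and their 90th percentile fluorescence all below set limits, cut at about 80% in these data, passing the limit was not always enough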;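 note: values below 100% mean blocked vesicle binding to the CD8+ T cells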
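Assay system – 2C mouse CD8+ T cells · Also added – QL9-loaded Drosophila micro-vesicles · Timing – Cell–vesicle co-incubation 1.5 h at 37 °C, staining 20 min on ice · Signal – flow cytometry of vesicle-bound cells · Measure – percent CD8+ FL2 mean versus row control · Controls – Peptide-free naked vesicles (low) and QL9 vesicles with 0.7% DMSO vehicle (high)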
* marks the source's active call; other numbers are inactive results; i = inactive; u = inconclusive; x = not tested or not shown; + = active, no number.

SMILES | JMJD2C inh | HDAC3 inhib | LANA-H2A inh | Arr AP2 block | Pemphigus Ab inh | T cell HTS
COc1cc(/C=C2\SC(=S)N(c3cccnc3)C2=O)ccc1O | -2 | 2 | 7 | 44 | 68* | 148
CC(=O)OCCNc1cc(N2CCN(C)CC2)c2noc3c2c1C(=O)c1ccccc1-3 | x | x | x | 19 | 90 | x
N#Cc1ccccc1OCC(=O)NNC(=O)CCNC(=O)c1ccccc1 | -9 | 3 | 0 | 6 | 93 | 355
CCC(C)N1CCC(Oc2ccc(C(=O)NCc3ccccn3)cc2)CC1 (stereo not drawn) | x | -3 | 175* | -10 | 108 | 548
CC1(C)NC(=O)N(CCC(=O)Nc2ccc(C(C)(C)C)cc2)C1=O | x | x | x | x | 100 | x
COc1ccc(N2C(=O)CSC2c2cccc(F)c2)cc1 (stereo not drawn) | -6 | 2 | 8.4* | 4 | 104 | 251
COc1cc(OC)cc(C(C)=O)c1 | 78 | -4 | 20* | -3 | u | 603
COc1ccc(CNC(=O)CN(c2ccc(C(C)C)cc2)S(=O)(=O)c2c(C)noc2C)cc1 | 12 | 6 | 14* | 6 | 121 | 120
COc1ccc(/C=C/C(=O)NC(=S)Nc2ccccn2)cc1 | -2 | 0 | 3 | 3 | 88 | 136
Cc1ccc2c(CN(C)Cc3ccccc3)cc(=O)oc2c1C | -1 | 4 | 2 | -2 | 64* | 368
CC1CCCC(C)N1CCNC(=O)CCc1nnc2n(Cc3ccccc3)c(=O)c3ccccc3n12 (stereo not drawn) | -3 | -6 | 1 | 0 | 115 | 0.0*
COCCNC(=O)c1cccc(OC2CCN(Cc3cccc(SC)c3)CC2)c1 | 4 | 11 | 2 | 36 | 107 | 142
Cc1nc(Nc2ccccc2)sc1C(=O)c1ccccc1 | 18 | 5 | 1 | 23 | 80* | 244
Cc1ccc(-c2nc(N)s[n+]2-c2ccccc2)cc1 | 6 | 62* | -13 | 26 | 81 | 190
Cc1ccc(NC(=O)c2c3c(nc4ccccc24)CCC3)cc1 | -22 | -1 | 1 | 6 | 107 | 154
CCN(C[C@H]1N[C@@](CC)(C(=O)OC)[C@H]2C(=O)N(Cc3ccccc3)C(=O)[C@@H]12)C(=O)Nc1ccc(OC)cc1 | 2 | 2 | i | 3 | 100 | 536
CC1Cc2ccccc2N1C(=O)CN(C)CC(=O)Nc1cccc(F)c1 (stereo not drawn) | -4 | 6 | 3 | 28 | 99 | 206
O=C(CNC(=O)c1cccc([N+](=O)[O-])c1)NC1CCCc2ccccc21 (stereo not drawn) | 2 | 2 | -1 | 23 | 100 | 298
COc1ccc(C2c3c(oc4ccccc4c3=O)C(=O)N2CC2CCCO2)cc1 (stereo not drawn) | -3 | 1 | 1 | 7 | 94 | i
COc1ccc(OCC(=O)NCCCNC(=O)COc2ccc(OC)cc2)cc1 | 8 | -1 | 11* | -3 | 97 | 290
Cc1nc(NC(=O)/C=C/c2ccco2)sc1C | 0 | 6 | -1 | 10 | -3.5* | 130
COc1cc(CCNC2=CC(=O)c3ncccc3C2=O)ccc1O | x | x | x | -25 | 78 | x
CCOc1cc(C2C3=C(CCCC3=O)Nc3nc(C(=O)OC)nn32)ccc1OC (stereo not drawn) | 5 | 2 | 20* | 7 | x | 92
CC1CC=CCC1(CO)CO (stereo not drawn) | x | x | x | 21 | 93 | x
O=C(O)C1=C[C@@H](c2ccc(C(F)(F)F)cc2)C[C@@H](OCc2ccc(CO)cc2)O1 | 6 | 34* | 1 | 3 | 102 | 347
O=C(Nc1ccc2c(c1)nc1n2CCN(Cc2ccccc2)C1)c1cccs1 | 15 | 3 | 7 | 0 | 100 | 232
C/C(=C\c1ccccc1)C(=O)n1nnc2ccccc21 | 0 | 28* | 2 | 29 | 96 | 321
COc1ccccc1C/C(N)=N/OC(=O)COc1cccc(C)c1C | 5 | 4 | + | 24 | 108 | 112
Cc1cc(Br)ccc1NC(=O)CN(C)C(=O)c1ccc2ccccc2n1 | x | -4 | -6 | -6 | 100 | 291
O=C(NN=C1CCCCCC1)c1ccc(Cl)s1 | 1 | -3 | 1 | 4 | 98 | 451
